procasp3 activ – activates human procaspase-3; P42574; recombinant procaspase-3 D3A, Ac-DEVD-pNA absorbance 405 nm; activation, % at 8.5 µM; hit rate 0.11% among 330,000; AID 463141;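 active = activation above the mean of all tested compounds plus 3 SD, cut at about 21% in these data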
Target sequence (P42574 whole entry D9A/D28A/D175A): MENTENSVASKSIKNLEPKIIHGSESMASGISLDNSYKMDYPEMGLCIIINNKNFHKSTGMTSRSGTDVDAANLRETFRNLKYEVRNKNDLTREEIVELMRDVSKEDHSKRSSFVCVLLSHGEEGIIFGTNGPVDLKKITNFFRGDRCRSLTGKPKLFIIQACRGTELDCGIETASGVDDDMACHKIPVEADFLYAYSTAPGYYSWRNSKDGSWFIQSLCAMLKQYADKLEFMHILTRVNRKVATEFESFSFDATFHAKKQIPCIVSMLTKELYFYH
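assay system = Procaspase-3 D3A mutant | signal = absorbance at 405 nm, 0 and 120 min | times = 1 h preincubation plus 2 h reaction at 25 °C | repeats = single replicate | read-out = % activation between DMSO and enzyme-spiked controls | medium = Zinc-free HEPES saline buffer with Triton X-100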
HGIII-sPLA2 inh – Inhibits HGIII-sPLA2 liposome hydrolysis, primary screen; Q9NZ20; QFRET BODIPY PC-A2 liposome hydrolysis, fluorescence; inhibition, % at 12.2 µM; hit rate 0.56% among 370,000; AID 743126;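 active = inhibition above mean plus 3 SD of compounds lying within the high and low control bounds, cut at about 19% in these data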
proCasp7 act – counter-screen: procaspase-7 (human) activation | recombinant procaspase-7, Ac-DEVD-pNA absorbance 405 nm; D23A/D198A/D206A triple mutant, cannot self-cleave; scale: DMSO 0, 5 µM enzyme 100 | AID 463210 | hit rate 0.093% among 330,000 | P55210 | activation, % at 8.5 µM;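 active = percent activation above the screen-wide mean plus 3 SD, cut at about 25% in these data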
Target sequence (P55210 whole entry D23A/D198A/D206A): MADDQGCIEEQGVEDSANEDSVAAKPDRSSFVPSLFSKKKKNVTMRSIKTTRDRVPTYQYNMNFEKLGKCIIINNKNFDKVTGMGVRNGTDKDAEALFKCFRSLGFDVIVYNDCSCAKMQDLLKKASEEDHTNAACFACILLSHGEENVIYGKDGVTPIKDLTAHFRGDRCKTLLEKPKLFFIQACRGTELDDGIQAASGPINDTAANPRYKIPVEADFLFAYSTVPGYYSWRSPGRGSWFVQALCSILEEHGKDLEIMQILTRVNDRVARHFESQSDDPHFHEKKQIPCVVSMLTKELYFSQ
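Assay system: Uncleavable procaspase-7 mutant enzyme | Input: 2 µM procaspase-7 mutant as dispensed | Timing: 1 h compound preincubation, 2 h substrate cleavage, 25 °C | Repeats: One well per compound | Control set: DMSO wells as 0%, DMSO with 5 µM added PC-7 as 100% | Technique: Epi-absorbance of released pNA at 405 nm, two timepoints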
PLC-beta3 inh – PLC-beta3 (human) inhibition, primary screen; Q01970; Purified PLC-beta3, fluorogenic substrate, fluorescence; inhibition, % at 12.2 µM; hit rate 0.18% among 370,000; AID 720704; in the data active = inhibition above about 11%
PLC-gamma1 inh – PLC-gamma1 (human) inhibition, primary screen | purified PLC-gamma1, fluorogenic substrate, fluorescence | inhibition, % at 12.2 µM | hit rate 0.84% among 370,000; in the data active = inhibition above about 9.5%
sPLA2 confirm – human GIII-sPLA2 inhibition, confirmation; recombinant hGIII-sPLA2, BODIPY PC-A2 QFRET fluorescence; shares compounds with HGIII-sPLA2 inh; inhibition, % at 12.2 µM; hit rate 34% among 2,000;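 active = mean inhibition across triplicates above the hit cutoff set in the earlier primary screen, cut at about 19% in these data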
535nm interf – optically interferes with 535nm fluorescence in sPLA2 counter-screen. shares compounds with HGIII-sPLA2 inh. hit rate 8.5% among 2,000. BODIPY FL product fluorescence interference, QFRET. inhibition, % at 12.2 µM. AID 743282;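 active = average inhibition above the solvent-only control mean plus 3 SD, cut at about 6% in these data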
BODIPY interf DR – 535nm optical interference dose response, HGIII-sPLA2 counter-screen; IC50, µM; 240 tested, under 10 active; shares compounds with HGIII-sPLA2 inh; AID 743455; BODIPY FL product fluorescence interference, cell-free;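 active = IC50 at or below 10 µM; inactive = IC50 above 10 µM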
Of the large screens only hits and unclear results are named; the others gave an inactive call (follow-up assays come after a bar, where shown). This is a sample that favours compounds with a hit; in the whole collection about 1.6% have one here.

Cc1ccc(S(=O)(=O)NCCC(=O)N2CC(C)OC(C)C2)cc1 (stereo unspecified)	HGIII-sPLA2 inh 21.7 | sPLA2 confirm inactive | 535nm interf inactive
CN1c2ccc([N+](=O)[O-])cc2N(C)C1(C)c1ccccc1 (stereo unspecified)	HGIII-sPLA2 inh 25 (no result: procasp3 activ, proCasp7 act) | sPLA2 confirm 44 | 535nm interf 8.0
COc1ccc([C@H]2C[C@@H](n3cc(C4CC4)nn3)[C@H](O)CN2CC2CCCCC2)cc1	none (no result: procasp3 activ, proCasp7 act)
C/C(=N/NS(=O)(=O)c1ccc(C)cc1)c1ccc(NC(=O)C(F)(F)F)cc1	HGIII-sPLA2 inh 22 | sPLA2 confirm inactive | 535nm interf inactive
COc1ccc(N2CCN(C(=O)C(=O)c3ccc(F)cc3)CC2)cc1	none (no result: procasp3 activ, proCasp7 act)
COCCNCCCOc1ccc(C(C)(C)c2ccccc2)cc1	HGIII-sPLA2 inh 22 | sPLA2 confirm inactive | 535nm interf inactive
COc1cccc(C=NNC(=S)NC2CC3CCC2C3)c1O (stereo unspecified)	HGIII-sPLA2 inh 26 (no result: procasp3 activ, proCasp7 act) | sPLA2 confirm 31 | 535nm interf 7.8
N=C(N)SCc1ccc(Cl)cc1Cl	HGIII-sPLA2 inh 39 | sPLA2 confirm inactive | 535nm interf inactive
Cc1c(NC(=S)N/N=C/c2ccc(Br)cc2)c(=O)n(-c2ccccc2)n1C	HGIII-sPLA2 inh 20.4 | sPLA2 confirm 20.3 | 535nm interf inactive
CCOc1ccc(C(=O)OCC(=O)NC2CCCC2)cc1OCC	none
COCC(O)CSc1nc(C)[nH]c1[N+](=O)[O-] (stereo unspecified)	none (no result: HGIII-sPLA2 inh, PLC-beta3 inh, PLC-gamma1 inh)
S=C(Nc1ccccc1)Nc1nccs1	HGIII-sPLA2 inh 27 | sPLA2 confirm 30 | 535nm interf inactive | BODIPY interf DR inactive
CC1CCCN(C(=O)CSc2nnc3ccccn23)C1 (stereo unspecified)	none
CCCn1c(=S)[nH]c2cc(C(=O)N3CCN(C4CCCCC4)CC3)ccc2c1=O	HGIII-sPLA2 inh 20 | sPLA2 confirm inactive | 535nm interf inactive
COC(=O)Cn1c(SCc2ccccc2)nc2ccccc21	none
CCCNC(=O)c1c(O)c2c([nH]c1=O)CCCC2	none
C[C@H](CO)N1C[C@H](C)[C@H](CN(C)Cc2ccncc2)OCc2ccccc2-c2c(n(C)c3ccccc23)C1=O	none (no result: procasp3 activ, proCasp7 act)
CCN(CC)c1ccc(C=NNC(=O)c2cc(-c3ccc(C)c(C)c3)n[nH]2)c(O)c1	HGIII-sPLA2 inh 21 (no result: procasp3 activ, proCasp7 act) | sPLA2 confirm 31 | 535nm interf inactive | BODIPY interf DR inactive
Oc1ccc(Oc2ccccc2F)c2cccnc12	HGIII-sPLA2 inh 25.4 (no result: procasp3 activ, proCasp7 act) | sPLA2 confirm 26.0 | 535nm interf inactive
O=C(N/C(=C\c1ccccc1)C(=O)N1CCN(CCO)CC1)c1ccccc1	HGIII-sPLA2 inh 21 | sPLA2 confirm inactive | 535nm interf inactive
CCOC(=O)c1ccc(NC(=O)Cn2c(C)nc3c(sc(=S)n3CC)c2=O)cc1	none
COc1ccc(N2CC(C(=O)Nc3ccc(S(=O)(=O)N4CCCC4)cc3)CC2=O)cc1 (stereo unspecified)	none
CCOc1ccc(NC(=O)c2ccccc2NC(=O)CNC2CCCC(C)C2C)cc1 (stereo unspecified)	none
COc1ccc(OCC(O)COc2ccc(C(=O)O)cc2)cc1 (stereo unspecified)	none
S=c1[nH]nc(Cc2ccccc2)n1-c1ccc(Cl)cc1	HGIII-sPLA2 inh 20.0 | sPLA2 confirm 20.8 | 535nm interf inactive
CSCCNC(=O)C1(C)CCN1C(=O)c1sccc1C (stereo unspecified)	none (no result: procasp3 activ, proCasp7 act)
Cc1ccc(/C=N/NC(=O)Cn2cnc3ccccc32)o1	none
CCc1n[nH]c(=S)n1/N=C/c1cc(Br)c(OC)cc1OC	HGIII-sPLA2 inh 22 | sPLA2 confirm 19 | 535nm interf inactive
COc1cccc(Nc2nc(C(N)CO)cs2)n1 (stereo unspecified)	HGIII-sPLA2 inh 21 (no result: procasp3 activ, proCasp7 act) | sPLA2 confirm inactive | 535nm interf inactive
Oc1c(C(Nc2ccccn2)c2cccnc2)cc(Cl)c2cccnc12 (stereo unspecified)	HGIII-sPLA2 inh 22 | sPLA2 confirm 22 | 535nm interf inactive
CCCN(CCC)C(=O)C[n+]1cccc(/C=N/O)c1	HGIII-sPLA2 inh 20 | sPLA2 confirm inactive | 535nm interf inactive
O=C1c2c(O)cccc2C(C2OC(CO)[C@@H](O)[C@H](O)[C@H]2O)c2cc(CO)cc(O)c21 (stereo partly specified)	none
O=C(CCC(=O)N1CCN(C2c3ccccc3-c3ccccc32)CC1)Nc1nnc(C(F)(F)F)s1	none (no result: procasp3 activ, proCasp7 act)
CN1CCC[C@@H]1CCNC(=O)c1cccc2c1C(=O)c1ccc(N3CCCC3)cc1S2(=O)=O	HGIII-sPLA2 inh 78 | sPLA2 confirm inactive | 535nm interf inactive
Cn1c2ccccc2c2cc([N+](=O)[O-])ccc21	none
Cc1cc(F)ccc1C(O)c1ncc(-c2ccc(Oc3ccccc3)cc2)[nH]1 (stereo unspecified)	none (no result: procasp3 activ, proCasp7 act)
Cc1ccc(C)c(NC(=S)NNC(=O)c2csc(C)c2C)c1	HGIII-sPLA2 inh 21 | sPLA2 confirm 38 | 535nm interf inactive | BODIPY interf DR inactive
C(=NOCCc1ccccc1)c1cccnc1	HGIII-sPLA2 inh 20.1 (no result: procasp3 activ, proCasp7 act) | sPLA2 confirm inactive | 535nm interf inactive
CCOC(=O)c1cnc2ccc(OCC)cc2c1NCc1ccccc1OC	HGIII-sPLA2 inh 24 | sPLA2 confirm inactive | 535nm interf inactive
CCN(CC)c1ccc(-c2n[nH]c(=S)n2-c2ccccc2)cc1	HGIII-sPLA2 inh 19.5 | sPLA2 confirm 44.2 | 535nm interf inactive | BODIPY interf DR inactive
O=C(COC(=O)Cc1ccccc1F)NCc1ccccc1Cl	none (no result: procasp3 activ, proCasp7 act)
CCOC(=O)c1c(SCCN2CCCC2)n(-c2ccccc2)c(=S)n(-c2ccccc2)c1=O	none (no result: procasp3 activ, proCasp7 act)
O=C(CCN1CCN(c2ccccc2)CC1)NNC(=O)c1cccc2ccccc12	none
Clc1ncnc2scc(-c3ccc(Br)cc3)c12	HGIII-sPLA2 inh 19 | sPLA2 confirm inactive | 535nm interf inactive
CC(=O)OC(C(=O)N1CCOCC1)c1c(F)cccc1F (stereo unspecified)	none
CCSC(=S)c1c(C)[nH]n(-c2ccccc2)c1=O	HGIII-sPLA2 inh 19 | sPLA2 confirm inactive | 535nm interf inactive
CCOC(=O)C1=CN(CC2CCCCC2)CCC1=O	none (no result: procasp3 activ, proCasp7 act)
O=C(CSCc1ccccc1Br)NNC(=S)NCc1ccco1	HGIII-sPLA2 inh 40 | sPLA2 confirm 48 | 535nm interf 8.8

High-throughput results from PubChem.
